Laboratory results published in ChEMBL document CHEMBL1142894, “Preparation of 5-aryl-3-alkylthio-l,2,4-triazoles and corresponding sulfones with antiinflammatory-analgesic activity” (Bioorg Med Chem, 2007).

Columns and labels:
Format in all cases: functional
[1] = test system: Mus musculus; test: Antiinflammatory activity against carrageenan-induced paw edema in Swiss albino mouse assessed as swelling thickness at 100 mg/kg, po after 90 mins
Procedure, shortened: (§1)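 Oral dosing in 0.5% CMC; vehicle to controls. Then carrageenan (0.5 mg/25 ll, freshly suspended in 154 mM saline) injected into the right hind paw subplantar tissue; saline into the left paw. Right-left footpad thickness difference measured by dial gauge calliper every 90 min over 6 h. Inhibition % is relative to vehicle control. n = 6; mean ± SEM.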

[2] = test system: Mus musculus; test: Antiinflammatory activity against carrageenan-induced paw edema in Swiss albino mouse assessed as swelling thickness at 100 mg/kg, po after 360 mins; procedure, shortened: as §1
[3] = test system: Mus musculus; test: Antiinflammatory activity against carrageenan-induced paw edema in Swiss albino mouse assessed as swelling thickness at 10 mg/kg, po after 360 mins; procedure, shortened: as §1
[4] = test system: Mus musculus; test: Inhibition of carrageenan-induced paw edema in Swiss albino mouse at 10 mg/kg, po after 360 mins relative to control; details: 6 h; procedure, shortened: as §1
[5] = test system: Mus musculus; test: Antiinflammatory activity against carrageenan-induced paw edema in Swiss albino mouse assessed as swelling thickness at 10 mg/kg, po after 270 mins; procedure, shortened: as §1
[6] = test system: Mus musculus; test: Inhibition of carrageenan-induced paw edema in Swiss albino mouse at 100 mg/kg, po after 360 mins relative to control; details: 6 h; procedure, shortened: as §1
[7] = test system: Mus musculus; test: Inhibition of carrageenan-induced paw edema in Swiss albino mouse at 100 mg/kg, po after 270 mins relative to control; details: 4.5 h; procedure, shortened: as §1
[8] = test system: Mus musculus; test: Antiinflammatory activity against carrageenan-induced paw edema in Swiss albino mouse assessed as swelling thickness at 10 mg/kg, po after 180 mins; procedure, shortened: as §1
[9] = test system: Mus musculus; test: Inhibition of carrageenan-induced paw edema in Swiss albino mouse at 100 mg/kg, po after 90 mins relative to control; details: 1.5 h; procedure, shortened: as §1
[10] = test system: Mus musculus; test: Inhibition of carrageenan-induced paw edema in Swiss albino mouse at 10 mg/kg, po after 180 mins relative to control; details: 3 h; procedure, shortened: as §1
[11] = test system: Mus musculus; test: Inhibition of carrageenan-induced paw edema in Swiss albino mouse at 100 mg/kg, po after 180 mins relative to control; details: 3 h; procedure, shortened: as §1
[12] = test system: Mus musculus; test: Antiinflammatory activity against carrageenan-induced paw edema in Swiss albino mouse assessed as swelling thickness at 10 mg/kg, po after 90 mins; procedure, shortened: as §1
[13] = test system: Mus musculus; test: Inhibition of carrageenan-induced paw edema in Swiss albino mouse at 10 mg/kg, po after 90 mins relative to control; details: 1.5 h; procedure, shortened: as §1
[14] = test system: Mus musculus; test: Antiinflammatory activity against carrageenan-induced paw edema in Swiss albino mouse assessed as swelling thickness at 100 mg/kg, po after 270 mins; procedure, shortened: as §1
[15] = test system: Mus musculus; test: Inhibition of carrageenan-induced paw edema in Swiss albino mouse at 10 mg/kg, po after 270 mins relative to control; details: 4.5 h; procedure, shortened: as §1
[16] = test system: Mus musculus; test: Antiinflammatory activity against carrageenan-induced paw edema in Swiss albino mouse assessed as swelling thickness at 100 mg/kg, po after 180 mins; procedure, shortened: as §1

## COc1ccc2c(c1)c(CC(=O)O)c(C)n2C(=O)c1ccc(Cl)cc1 [INDOMETHACIN]
[1]
  Activity: 31.9 10^-2mm
[2]
  Activity: 39.7 10^-2mm
[3]
  Activity: 40.2 10^-2mm
[4]
  inhibition in vivo at 10 mg/kg: 44.2%
[5]
  Activity: 37.5 10^-2mm
[6]
  inhibition in vivo at 100 mg/kg: 42.3%
[7]
  inhibition in vivo at 100 mg/kg: 37.9%
[8]
  Activity: 39.1 10^-2mm
[9]
  inhibition in vivo at 100 mg/kg: 28.8%
[10]
  inhibition in vivo at 10 mg/kg: 34.2%
[11]
  inhibition in vivo at 100 mg/kg: 32.4%
[12]
  Activity: 34.5 10^-2mm
[13]
  inhibition in vivo at 10 mg/kg: 35.2%
[14]
  Activity: 36.5 10^-2mm
[15]
  inhibition in vivo at 10 mg/kg: 42.1%
[16]
  Activity: 34.8 10^-2mm
